Screens from PubChem BioAssay.
FXIa inh mix = FXIa protease inhibitors in compound pools, primary screen, biochemical, 10-compound mixtures. purified FXIa, fluorogenic substrate, pooled mixtures. inhibition, % at 5 µM. 62,000 tested, 0.19% active;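 further: each value is inhibition by a whole ten-compound pool holding the compound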
AP ELISA ortho = alternative complement pathway inhibitors, primary screen, biochemical, ELISA, human serum, orthogonally pooled compounds. LPS-coated ELISA, C3 deposition; tested in compound mixtures. inhibition, % at 5 µM. 62,000 tested, 0.08% active. AID 1235, 2008;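 active means inhibition above 30% in each of the two pooled mixtures holding the compound, so the lower value exceeds 30%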
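Test system: human serum alternative complement pathway, C3 deposition on LPS-coated wells; also added: Plate-bound LPS; doses: 5 µM per compound in ten-compound mixtures; schedule: 1 h at 37 °C; detection: Anti-C3 ELISA, OD 450 nm; evaluation: percent inhibition of C3 deposition onto LPS; repeats: two pool placements per compound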
FXIIa mix inh = human factor XIIa inhibitors, primary screen, biochemical, pooled compound mixtures, fluorogenic substrate. 62,000 tested, 0.2% active. purified FXIIa. Coagulation factor XII (Homo sapiens), P00748. inhibition, % at 5 µM
HePTP inhibitor = inhibitors of human HePTP phosphatase, primary screen, biochemical, absorbance, leukemia target. Tyrosine-protein phosphatase non-receptor type 7 (Homo sapiens), P35236. recombinant HePTP phosphatase activity, OD absorbance. inhibition, % at 20 µM. 110,000 tested, 0.64% active; in the data active means inhibition above about 50%
Target sequence (P35236 whole entry, looked up): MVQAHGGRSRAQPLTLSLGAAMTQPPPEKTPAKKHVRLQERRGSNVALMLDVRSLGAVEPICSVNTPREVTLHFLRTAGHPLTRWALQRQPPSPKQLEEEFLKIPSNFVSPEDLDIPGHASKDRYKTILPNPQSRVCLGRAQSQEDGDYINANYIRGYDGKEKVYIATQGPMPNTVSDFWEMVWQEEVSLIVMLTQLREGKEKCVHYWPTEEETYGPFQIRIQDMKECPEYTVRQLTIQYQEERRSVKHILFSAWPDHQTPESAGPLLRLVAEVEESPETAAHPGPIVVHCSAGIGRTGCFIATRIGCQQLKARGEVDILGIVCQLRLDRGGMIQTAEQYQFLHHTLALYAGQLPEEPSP
BAP1 inh = inhibitors of BAP1 deubiquitinase, primary screen, biochemical, Ub-AMC fluorescence, kinetic; Ubiquitin carboxyl-terminal hydrolase BAP1 (Homo sapiens), Q92560; recombinant BAP1, Ub-AMC hydrolysis fluorescence kinetic; active compounds read low; calls only at 20 µM; 72,000 tested, 0.48% active; AID 436, 2006;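 active means activity remaining at or below 50% of control, provided the compound also passes the data quality filters; inactive means the rest, including low values that fail the filters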
A number is an active result; - = inactive; . = not tested or not shown; + = active, no number; ! = not active in a repeat. Most compounds without a hit are left out; they make up all but 1% or so of the library. Unless noted, no stated cut-off is given here; in the data, active means inhibition above about 20% (passing the limit was not always enough); inactive means the rest.

SMILES	FXIa inh mix	AP ELISA ortho	FXIIa mix inh	HePTP inhibitor	BAP1 inh
CCOC(=O)C(=Cc1cc(OC)c(OC)cc1Br)C(=O)OCC	.	.	.	-	.
COc1ccc(C(=O)N=Nc2c(O)n(CN(C)C)c3ccc(Br)cc23)cc1	.	.	.	87	.
Cc1cccn2c(=O)c3cc(C(=O)N4c5ccccc5CC4C)n(C)c3nc12 (stereo unspecified)	-	-	-	-	-
COc1cc(/C=C2/C(=O)NN(c3ccc(Cl)cc3)C2=O)ccc1O	.	.	.	-	.
COc1ccc(C(=O)Nc2ccc(Br)c(C)c2)cc1OC	.	.	.	-	.
CN(C)/C=C/C=C/C=C1\CCC/C(=C\C=C\N(C)C)C1=O	.	.	.	-	.
Cc1cc(=O)[nH]c(Nc2nc(C)c3cccc(C)c3n2)n1	.	.	.	-	.
O=C(O)C1Nc2c(C(=O)N3CCCC3)cccc2C2C=CCC12 (stereo unspecified)	.	.	.	94.0	.
O=C(Nc1ccccc1Cl)c1ccccc1C(F)(F)F	.	.	.	103.5	.
O=C(O)CCCCCN1C(=O)C(=O)/C(=C(/O)c2ccccc2)C1c1ccccc1Cl (stereo unspecified)	.	.	.	-	.
CCCC1=NN2C(=N)/C(=C/c3ccc(-c4ccc([N+](=O)[O-])cc4C)o3)C(=O)N=C2S1	.	.	.	82.3	.
C=CCn1c(SCC(=O)Nc2ccc3c(c2)OCO3)nnc1-c1ccccc1OC	-	-	-	-	-
CCOC(=O)c1ccc(N2NC(=O)/C(=C/c3ccc4c(c3)OCO4)C2=O)cc1	.	.	.	100	.
O=C1NC(=S)N/C1=C/c1ccc(-c2cc(C(=O)O)ccc2Cl)o1	.	.	.	103.7	.
CC1(C)Cc2ccccc2-c2nnc(SCC(=O)Nc3ccc4c(c3)OCO4)n21	-	56.4	-	-	-
CC(=O)Nc1nc(CC(=O)c2ccccc2)cs1	35.9	-	-	-	-
CCOc1cc(/C=N/n2cnnc2)ccc1OCc1ccc(F)cc1	.	.	.	-	.
O=C(CC1S/C(=N\N=C\c2ccccc2)NC1=O)Nc1ccc(C(=O)O)cc1 (stereo unspecified)	.	.	.	104	.
C[n+]1ccc(-c2ncc(-c3ccc(F)cc3)o2)cc1	.	.	.	-	.
CC(C)c1ccc(OC(=O)CCN2C(=O)c3ccccc3C2=O)cc1	.	.	.	-	.
COc1ccccc1C(=O)Nc1c(C)n(C)n(-c2ccccc2)c1=O	-	-	-	-	-
Cc1ccc(C(=O)Nc2ccc(-c3nc4cc5ccccc5cc4[nH]3)cc2)cc1[N+](=O)[O-]	.	.	.	56.3	.
Cc1c(Cl)ccc2c1NC(C(=O)O)C1CC=CC21 (stereo unspecified)	.	.	.	103.2	.
O=C(/C=C/c1ccco1)Nc1ccccc1C(=O)O	.	.	.	96	.
COc1cc(/C=C2\C(=O)NC(=S)N(c3ccccc3)C2=O)cc([N+](=O)[O-])c1O	.	.	.	59	.
SMILES	FXIa inh mix	AP ELISA ortho	FXIIa mix inh	HePTP inhibitor	BAP1 inh
O=C1/C(=C\c2cc3c(cc2[N+](=O)[O-])OCO3)SC(=S)N1c1ccccc1	.	.	.	-	.
O=C1C=CC(=O)c2c1c(-c1ccccc1)nn2-c1ccccc1	.	.	.	71	.
COc1cccc2c1NC(c1ccccc1Cl)C1CC=CC21 (stereo unspecified)	.	.	.	-	.
CC1=C(C#N)c2nc(N)c(C#N)c(C)c2/C1=C/c1ccc(-c2ccccc2[N+](=O)[O-])o1	.	.	.	81	.
CC1=C/C(=N\N=C2\NC(=O)C(CC(=O)Nc3ccc(C(=O)O)cc3)S2)CC(C)(C)C1 (stereo unspecified)	.	.	.	103	.
C=CCN1C(=O)/C(=C\c2ccc(-c3ccc([N+](=O)[O-])cc3)o2)C(=O)NC1=S	.	.	.	102	.
O=C1C(Cl)=C(N2CCCCC2)C(=O)C(Cl)=C1/C=C/N1CCCCC1	.	.	.	102	.
N#C/C(=C/c1ccc(O)c([N+](=O)[O-])c1)C(=O)Nc1cccc(Br)c1	.	.	.	102	.
CC(C)OC(=O)c1c(-c2ccc(Br)cc2)csc1N	.	.	.	-	.
COc1ccccc1CNC(=O)c1cc(Cl)ccc1Cl	.	.	.	-	.
C=CCn1c(SCCCC)nc(O)cc1=O	-	-	-	-	-
O=C(O)c1ccc([N+](=O)[O-])c2c1NC(c1ccccc1)C1CC=CC21 (stereo unspecified)	.	.	.	87.6	.
O=C(CC(C(=O)O)N1CCOCC1)c1ccccc1 (stereo unspecified)	.	.	.	103	.
COc1ccccc1NC(=O)C1=C(C)NC(SCC(=O)Nc2ccc(Br)cc2)=C(C#N)C1c1ccco1 (stereo unspecified)	.	.	.	-	.
O=C(NCc1ccco1)C(=O)Nc1ccc([N+](=O)[O-])cc1	.	.	.	-	.
CC1=C/C(=N\N=C2\NC(=O)C(CC(=O)Nc3ccc(Cl)cc3)S2)CC(C)(C)C1 (stereo unspecified)	.	.	.	-	.
O=C(NCc1ccccn1)c1ccc(I)cc1	.	.	.	-	.
O=C1NC(=O)N(c2ccccc2F)C(=O)/C1=C/c1ccc(I)o1	.	.	.	67	.
CCC1(C)CC(CC#N)(c2ccccc2OC)CCO1 (stereo unspecified)	.	.	.	104.2	.
CN1CCN(C(=O)CC23CC4CC(CC(C4)C2)C3)CC1	-	-	-	103.9!	-
Cc1nc(Nc2nc(O)cc(=O)[nH]2)nc2c(C)cccc12	.	.	.	103	.
O=C(Nc1ccc(Cl)cc1)Nc1ccc2c(c1)OCCO2	.	.	.	105	.
CN(/C=C/C=C1\CC/C(=C\C=C\N(C)c2ccccc2)C1=O)c1ccccc1	.	.	.	98	.
O=C(Nc1ccc2c(c1)OCCOCCOCCOCCO2)Nc1ccc2c(c1)OCCOCCOCCOCCO2	.	.	.	.	-
O=C(Nc1ccc(-c2cn3ccccc3n2)cc1)c1cccc(Br)c1	.	.	.	102.3	.
SMILES	FXIa inh mix	AP ELISA ortho	FXIIa mix inh	HePTP inhibitor	BAP1 inh
O=C1CS/C(=N\N=C\c2cccc(Br)c2)N1	.	.	.	-	.
CC(C)N(CCC(=O)c1ccc2ccccc2c1)Cc1ccccc1	.	.	.	.	+
Cc1cc(-c2ccccc2C(=O)O)on1	-	-	-	-	-
CC1CCCN(C(=O)CSc2nnc3n(C4CCCC4)c(=O)c4ccccc4n23)C1 (stereo unspecified)	-	35	-	-	-
COc1ccc(C(=O)Nc2ccc(Br)c(C)c2)c(OC)c1	.	.	.	-	.
O=C1NC(=O)N(c2cccc(F)c2)C(=O)/C1=C/c1ccc(I)o1	.	.	.	53	.
Cc1ccc(-c2nnc(NC(=O)Nc3ccc(Cl)c(Cl)c3)s2)cc1	.	.	.	-	.
CCc1cc(C(=O)OC)c(N2C(=O)C3C4C=CC(C4)C3C2=O)s1 (stereo unspecified)	-	-	51.6	-	-
COc1cc(/C=C2/C(=O)NN(c3ccc(Cl)cc3)C2=O)cc(Br)c1O	.	.	.	92	.
Cc1ccc(Cl)cc1N1CCN(C(c2cccnc2)c2nnnn2C2CCCCC2)CC1 (stereo unspecified)	-	-	-	-	-
CCn1c(SCC(=O)c2cc(OC)ccc2OC)nc2c1c(=O)n(C)c(=O)n2C	-	-	-	-	-
COc1ccc(CCn2c(SCC(=O)Nc3cc(C)on3)nc3ccccc3c2=O)cc1OC	-	-	-	-	-
O=C1C(Cl)=C(N2CCCCC2)C(=O)N1c1ccccc1	-	-	-	-	-
CC(NC(=O)C(=O)Nc1cccc(C(F)(F)F)c1)c1ccccc1 (stereo unspecified)	.	.	.	-	.
Cn1cccc1CN1CCN(Cc2cc(Br)ccc2O)CC1	.	.	.	-	.
CC(C)Oc1ccc(Cc2c(O)[nH]c(=S)[nH]c2=O)cc1	.	.	.	-	.
O=C(/C=C/c1ccccc1)NC(=S)Nc1cc(Cl)ccc1Cl	.	.	.	-	.
